ChEMBL document CHEMBL1125346, “Guanidinophenyl-substituted enol lactones as selective, mechanism-based inhibitors of trypsin-like serine proteases” (J Med Chem, 1992)

Tests used:
[1] = target: T1, Neutrophil elastase (Homo sapiens) (UniProt P08246); assay: Time for which maximum percent inhibition persists was determined against human neutrophil elastase HNE(66 nM); format: functional
T1 sequence (whole entry): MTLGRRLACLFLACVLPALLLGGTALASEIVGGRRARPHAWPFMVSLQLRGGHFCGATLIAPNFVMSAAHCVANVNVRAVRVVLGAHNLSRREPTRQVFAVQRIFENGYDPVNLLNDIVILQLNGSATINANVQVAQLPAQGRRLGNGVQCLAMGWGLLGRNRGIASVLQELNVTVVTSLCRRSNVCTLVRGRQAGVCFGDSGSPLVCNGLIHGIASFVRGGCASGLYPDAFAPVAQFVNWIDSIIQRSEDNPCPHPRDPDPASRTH
Summary of the method: (§1)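 Enzyme incubated with excess lactone added from DMSO stock (final 10% DMSO); aliquots over 2 h diluted into substrate: chymotrypsin Suc-AAPF-pNA 315 µM, pH 7.2, 410 nm; t-PA Spectrozyme t-PA 0.2 mM, Tris-imidazole pH 8.4, 405 nm; HNE MeO-Suc-AAPV-pNA 150 µM, pH 7.4, 410 nm; plasmin Ts-GPK-pNA 157.4 µM, pH 7.8, 404 nm; thrombin Ts-GPR-pNA 75 µM, pH 8.0, 408 nm; trypsin Z-VGR-pNA 155 µM, pH 7.2, 404 nm. Activity given relative to a no-lactone control. Some runs used a 10-min substrate-free delay after dilution. ∞ means no recovery over 2 h.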

[2] = target: Plasminogen (Homo sapiens) (UniProt P00747); assay: Second order rate constant against plasmin
Sequence of Plasminogen (Homo sapiens) (P00747 97-580 limits assumed): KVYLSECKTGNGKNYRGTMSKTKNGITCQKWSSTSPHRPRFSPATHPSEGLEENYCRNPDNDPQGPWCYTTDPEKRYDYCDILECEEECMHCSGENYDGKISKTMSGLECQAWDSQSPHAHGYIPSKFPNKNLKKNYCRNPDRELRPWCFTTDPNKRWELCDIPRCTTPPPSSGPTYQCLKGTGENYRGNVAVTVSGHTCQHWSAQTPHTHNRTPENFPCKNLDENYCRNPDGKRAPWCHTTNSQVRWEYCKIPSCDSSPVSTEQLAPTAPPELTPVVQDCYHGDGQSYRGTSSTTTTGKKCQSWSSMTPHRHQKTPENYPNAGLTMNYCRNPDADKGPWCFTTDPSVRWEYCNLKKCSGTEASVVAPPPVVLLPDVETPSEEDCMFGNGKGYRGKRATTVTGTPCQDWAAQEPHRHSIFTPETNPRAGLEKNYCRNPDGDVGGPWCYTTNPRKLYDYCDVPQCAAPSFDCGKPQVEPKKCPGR
Sequence of Plasminogen (Homo sapiens) (P00747 581-810 limits assumed): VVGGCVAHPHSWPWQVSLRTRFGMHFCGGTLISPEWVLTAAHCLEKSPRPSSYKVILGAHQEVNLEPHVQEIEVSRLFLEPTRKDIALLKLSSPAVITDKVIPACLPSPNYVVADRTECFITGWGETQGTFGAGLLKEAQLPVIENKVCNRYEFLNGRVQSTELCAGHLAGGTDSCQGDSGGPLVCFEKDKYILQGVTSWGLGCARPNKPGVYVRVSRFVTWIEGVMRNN
Summary of the method: (§2)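 Competitive substrate assay: lactone (DMSO, final 10% v/v) and chromogenic substrate combined in buffer, enzyme added, absorbance followed to steady state. Turnover-corrected semilog plot gives kobs; I0 vs I0/kobs replot (eq 6) with separately determined Km yields Ki and ka. Where no burst was seen, Ki was estimated from Km(app) replots using 15-s initial velocities. Buffers and substrates as in incubation assay.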

[3] = target: T1, Neutrophil elastase (Homo sapiens); assay: Time to reach maximum percent inhibition by the compound was determined against human neutrophil elastase HNE(66 nM); format: functional
Summary of the method: (§3)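 HNE was incubated with excess lactone in 10% final DMSO. Aliquots drawn during 2 h went into MeO-Suc-Ala-Ala-Pro-Val-pNA (150 μM) in 0.1 M phosphate, 0.5 M NaCl, pH 7.4, read at 410 nm. Activity was set relative to a lactone-free control, and the time (min) to peak inhibition was noted.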

[4] = target: T2, Urokinase-type plasminogen activator (Homo sapiens, UniProt P00749)
[5] = target: Plasminogen (Homo sapiens) (UniProt P00747); assay: Time to reach maximum percent inhibition by the compound was determined against plasmin(625 nM); format: functional
Summary of the method: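 Plasmin plus excess lactone (10% final DMSO) was sampled over 2 h into Ts-Gly-Pro-Lys-pNA (157.4 μM) in 0.05 M phosphate, pH 7.8. The slope at 404 nm, relative to an enzyme-only control, gave residual activity. Minutes needed to reach maximal inhibition were reported.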

[6] = target: Chymotrypsinogen A (Bos taurus) (UniProt P00766); assay: Time for which maximum percent inhibition persists was determined against alpha-chymotrypsin (17 nM); format: functional; summary of the method: as §1
[7] = target: T3, Serine protease 1 (Bos taurus) (UniProt P00760); assay: Maximum percent inhibition by the compound was determined against trypsin (14.6 nM); summary of the method: as §1
T3 sequence (whole entry): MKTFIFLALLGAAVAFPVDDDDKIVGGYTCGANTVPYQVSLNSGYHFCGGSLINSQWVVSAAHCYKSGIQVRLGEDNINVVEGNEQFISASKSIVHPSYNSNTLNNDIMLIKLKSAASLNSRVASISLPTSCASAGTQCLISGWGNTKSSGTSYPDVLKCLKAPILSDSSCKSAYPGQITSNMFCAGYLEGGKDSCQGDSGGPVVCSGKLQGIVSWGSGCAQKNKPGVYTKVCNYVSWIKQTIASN

[8] = target: Tissue-type plasminogen activator (Homo sapiens) (UniProt P00750); assay: Maximum percent inhibition persists was determined against Tissue plasminogen activator (19.4 nM); summary of the method: as §1
Sequence of Tissue-type plasminogen activator (Homo sapiens) (P00750 36-562 limits assumed): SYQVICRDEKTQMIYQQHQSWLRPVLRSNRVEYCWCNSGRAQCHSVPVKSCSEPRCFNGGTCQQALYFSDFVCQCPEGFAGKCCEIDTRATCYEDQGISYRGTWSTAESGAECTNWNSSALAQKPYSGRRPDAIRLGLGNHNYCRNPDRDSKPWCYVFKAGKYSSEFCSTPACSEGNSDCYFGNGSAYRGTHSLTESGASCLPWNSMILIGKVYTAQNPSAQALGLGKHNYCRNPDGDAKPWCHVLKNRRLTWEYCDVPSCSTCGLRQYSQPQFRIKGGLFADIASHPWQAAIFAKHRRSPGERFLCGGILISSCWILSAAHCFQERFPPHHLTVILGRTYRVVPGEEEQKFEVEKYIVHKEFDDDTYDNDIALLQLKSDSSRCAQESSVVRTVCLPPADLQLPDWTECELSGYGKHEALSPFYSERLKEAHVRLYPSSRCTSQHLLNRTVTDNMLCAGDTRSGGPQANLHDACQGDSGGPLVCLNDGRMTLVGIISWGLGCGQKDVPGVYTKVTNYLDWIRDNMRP

[9] = target: Plasminogen (Homo sapiens) (UniProt P00747); assay: Maximum percent inhibition by the compound was determined against plasmin(625 nM); summary of the method: as §1
[10] = Ratio of initial inhibitor concentration to initial trypsin concentration
Summary of the method: (§4)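 Ratio I0/E0 of lactone to enzyme in the 2-h incubation assay; lactone added from DMSO stock to buffered enzyme (final 10% DMSO).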

[11] = target: Prothrombin (Homo sapiens) (UniProt P00734); assay: Time for which maximum percent inhibition persists was determined against thrombin (1.93 nM); format: functional; summary of the method: as §1
[12] = target: T1, Neutrophil elastase (Homo sapiens); assay: Maximum percent inhibition by the compound was determined against human neutrophil elastase HNE(66 nM); summary of the method: as §1
[13] = Ratio of initial inhibitor concentration to initial Plasmin concentration; summary of the method: as §4
[14] = target: Prothrombin (Homo sapiens) (UniProt P00734); assay: Maximum percent inhibition by the compound was determined against thrombin (1.93 nM); summary of the method: as §1
[15] = target: Plasminogen (Homo sapiens) (UniProt P00747); assay: Acylation rate constant against plasmin; summary of the method: as §2
[16] = Ratio of initial inhibitor concentration to initial Chymotrypsinogen concentration; summary of the method: as §4
[17] = target: Tissue-type plasminogen activator (Homo sapiens) (UniProt P00750); assay: Time to reach maximum percent inhibition by the compound was determined against Tissue plasminogen activator (19.4 nM); format: functional
Summary of the method: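 Tissue plasminogen activator was exposed to excess lactone (10% final DMSO). Over 2 h, aliquots were diluted into Spectrozyme t-PA (0.2 mM) in Tris-imidazole, I 0.3, pH 8.4. Hydrolysis at 405 nm gave residual activity relative to an enzyme-only control. The time (min) to reach maximal percent inhibition was recorded.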

[18] = target: Prothrombin (Homo sapiens) (UniProt P00734); assay: Time to reach maximum percent inhibition by the compound was determined against thrombin (1.93 nM); format: functional
Summary of the method: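 Thrombin was incubated with excess lactone (DMSO, 10% final). Aliquots over 2 h were diluted into Ts-Gly-Pro-Arg-pNA (75 μM) in 0.05 M phosphate, 0.01 M EDTA, 10 g/L PEG 8000, 10 mg/L aprotinin, pH 8.0, and read at 408 nm against a no-lactone control. Time to maximal inhibition was recorded.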

[19] = target: Plasminogen (Homo sapiens) (UniProt P00747); assay: Time for which maximum percent inhibition persists was determined against plasmin(625 nM); * =no enzyme activity was recovered over 2 h; format: functional; summary of the method: as §1
[20] = target: Chymotrypsinogen A (Bos taurus) (UniProt P00766); assay: Maximum percent inhibition by the compound was determined against Chymotrypsinogen (17 nM); summary of the method: as §1
[21] = target: Plasminogen (Homo sapiens) (UniProt P00747); assay: Substrate binding constant against plasmin; summary of the method: as §2
Serine protease 1 = target: T4, Serine protease 1 (Bos taurus, UniProt P00760); assay: Decylation rate constant against trypsin
T4 sequence (P00760 whole entry): T3 sequence (whole entry)
Summary of the method: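 Trypsin incubated 30–45 min with excess lactone (same I0/E0 as incubation assay). Free inhibitor removed by two 1-h centrifugations at 0 °C. Activity recovery followed at room temperature against an inhibitor-free control carried through the same treatment; kd is the slope of ln remaining activity vs time. Substrate Z-Val-Gly-Arg-pNA 155 µM, 0.2 M phosphate pH 7.2, 404 nm.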

[22] = target: Chymotrypsinogen A (Bos taurus) (UniProt P00766); assay: Time to reach maximum percent inhibition by the compound was determined against alpha-chymotrypsin (17 nM); format: functional
Summary of the method: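 α-Chymotrypsin with excess lactone (DMSO, 10% final) was sampled over 2 h into Suc-Ala-Ala-Pro-Phe-pNA (315 μM) in 0.2 M phosphate, pH 7.2. Absorbance at 410 nm gave the remaining activity versus a control without lactone. Minutes to maximal inhibition were taken.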

[23] = Ratio of initial inhibitor concentration to initial urokinase concentration; summary of the method: as §4
[24] = target: Tissue-type plasminogen activator (Homo sapiens) (UniProt P00750); assay: Time for which maximum percent inhibition persists was determined against Tissue plasminogen activator (19.4 nM); format: functional; summary of the method: as §1
[25] = Ratio of initial inhibitor concentration to initial t-PA concentration; summary of the method: as §4
[26] = target: T3, Serine protease 1 (Bos taurus); assay: Acylation rate constant against trypsin; summary of the method: as §2
[27] = target: T2, Urokinase-type plasminogen activator; remark: listed apart in the source
[28] = Ratio of initial inhibitor concentration to initial HNE concentration; summary of the method: as §4
[29] = target: T2, Urokinase-type plasminogen activator; remark: listed apart in the source
[30] = Ratio of initial inhibitor concentration to initial thrombin concentration; summary of the method: as §4
[31] = target: T2, Urokinase-type plasminogen activator; assay: Substrate binding constant against Urokinase
[32] = target: T3, Serine protease 1 (Bos taurus); assay: Second order rate constant against trypsin; summary of the method: as §2
[33] = target: T1, Neutrophil elastase (Homo sapiens); assay: Time to reach maximum percent inhibition by the compound was determined against human neutrophil elastase (HNE); format: functional; summary of the method: as §3
[34] = target: T1, Neutrophil elastase (Homo sapiens); assay: Maximum percent inhibition by the compound was determined against human neutrophil elastase (HNE); summary of the method: as §1
[35] = target: T2, Urokinase-type plasminogen activator; assay: Time for which maximum percent inhibition persists was determined against Urokinase-type plasminogen activator e (300 nM); * =no enzyme activity was recovered over 2 h; format: functional
[36] = target: T3, Serine protease 1 (Bos taurus); assay: Time to reach maximum percent inhibition by the compound was determined against trypsin (14.6 nM); format: functional
Summary of the method: (§5)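 Trypsin was incubated with excess lactone added from DMSO stock (10% final DMSO). Aliquots taken over 2 h were diluted into Z-Val-Gly-Arg-pNA (155 μM) in 0.2 M phosphate, pH 7.2, and read at 404 nm. Activity came from the absorbance slope versus a no-lactone control. Reported are minutes to maximal inhibition and minutes it persisted; ∞ means no recovery within 2 h.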

[37] = target: Plasminogen (Homo sapiens) (UniProt P00747); assay: Time for which maximum percent inhibition persists was determined against plasmin; format: functional; summary of the method: as §1
[38] = target: T3, Serine protease 1 (Bos taurus); assay: Time for which maximum percent inhibition persists was determined against trypsin (14.6 nM); format: functional; summary of the method: as §5
[39] = target: Tissue-type plasminogen activator (Homo sapiens) (UniProt P00750); assay: Maximum percent inhibition by the compound was determined against Tissue plasminogen activator (19.4 nM); summary of the method: as §1
[40] = target: T3, Serine protease 1 (Bos taurus); assay: Substrate binding constant against trypsin; summary of the method: as §2
[41] = target: T1, Neutrophil elastase (Homo sapiens); assay: Time for which maximum percent inhibition persists was determined against human neutrophil elastase (HNE); format: functional; summary of the method: as §1

SMILES | Rate [4] [ka/Ks] | TIME [5] [h] | TIME [6] [h] | inhibition [7] [%] | inhibition [9] [%] | Ratio [10] [Io/Eo] | TIME [11] [h] | Ratio [13] [Io/Eo] | inhibition [14] [%] | Ratio [16] [Io/Eo] | TIME [17] [h] | TIME [18] [h] | inhibition [20] [%] | TIME [22] [h] | Ratio [23] [Io/Eo] | TIME [24] [h] | Ratio [25] [Io/Eo] | Ka [26] [min⁻¹] | Ka [27] [min⁻¹] | Ratio [28] [Io/Eo] | also measured
N=C(N)Nc1ccc(C2CC(=O)O/C(=C/I)C2)cc1 (stereo not given) | 0.33 | 1 | 0.25 | 99 | 97 | 86 | 0 | 16 | 38 | 118 | 0 | 1.5 | 47 | 0 | 50 | 0.25 | 100 | 0.54 | 2.61 | 36 | TIME [1]: 0.25 h; Rate [2]: 0.9 ka/Ks; TIME [3]: 0.25 h; inhibition [8]: 22%; inhibition [12]: 67%; Ka [15]: 11 min⁻¹; TIME [19]: No enzyme activity; Ks [21]: 11 µM; Kd (Serine protease 1): 0.00033 s⁻¹; Ks [29]: 7.83 µM; Ratio [30]: 518 Io/Eo; Ks [31]: 7.83 µM; Rate [32]: 0.13 ka/Ks
C=C1CCC(c2ccc(NC(=N)N)cc2)C(=O)O1 (stereo not given) | 1180 | 0 | 0 | 97 | 99 | 86 | 0 | 16 | 7 | 118 | 0 | 0 | 58 | 0.75 | 50 | 0 | 100 | 14 | 391 | 36 | TIME [33]: 0.25 h; inhibition [34]: 22%; TIME [35]: No enzyme activity; TIME [36]: 0 h; TIME [37]: 0 h; TIME [38]: 0.75 h; inhibition [39]: 29%; Ks [40]: 0.23 µM; TIME [41]: 0 h; Ks [29]: 0.33 µM; Ratio [30]: 518 Io/Eo; Rate [32]: 62 ka/Ks
